Source: PubChem BioAssay
Most compounds without a hit are left out; they make up all but 3.5% or so of the library.
Thrombin inh: inhibitors of human thrombin; alpha-thrombin, Boc-VPR-AMC fluorogenic substrate cleavage; P00734; 220,000 compounds, 0.26% hits; inhibition, % at 5 µM;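 active = inhibition at or above 40%; inactive = inhibition below 40%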;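 note: 0% = enzyme with no compound and 100% = wells without enzyme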
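Test system: human alpha-thrombin protein / Dosing: one concentration per compound, 5 µM, with 0.2% DMSO / Medium: pH 7.5 Tris-saline with Tween 20 / Benchmarks: no-compound enzyme wells and no-enzyme blanks / Read-out basis: percent inhibition of thrombin substrate cleavage / Timing: reaction at room temperature / Measured by: fluorescence, ex 355 nm, em 460 nm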
KLK5 inh: blocks human kallikrein 5 protease activity | Q9Y337 | recombinant hK5, fluorogenic AMC substrate cleavage | inhibition, % at 5 µM | 210,000 compounds, 0.59% hits | AID 873;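 active = inhibition of 40% or more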;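 note: 0% = enzyme controls without compound and 100% = no-enzyme blanks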
AHR act: activates the human aryl hydrocarbon receptor | 320,000 compounds, 2.5% hits | AHR-responsive luciferase reporter cells, luminescence | activation, % at 5 µM | P35869; in the data active = activation above about 47%;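 note: 0% = vehicle wells and 100% = reference agonist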
Target sequence (P35869 whole entry, looked up): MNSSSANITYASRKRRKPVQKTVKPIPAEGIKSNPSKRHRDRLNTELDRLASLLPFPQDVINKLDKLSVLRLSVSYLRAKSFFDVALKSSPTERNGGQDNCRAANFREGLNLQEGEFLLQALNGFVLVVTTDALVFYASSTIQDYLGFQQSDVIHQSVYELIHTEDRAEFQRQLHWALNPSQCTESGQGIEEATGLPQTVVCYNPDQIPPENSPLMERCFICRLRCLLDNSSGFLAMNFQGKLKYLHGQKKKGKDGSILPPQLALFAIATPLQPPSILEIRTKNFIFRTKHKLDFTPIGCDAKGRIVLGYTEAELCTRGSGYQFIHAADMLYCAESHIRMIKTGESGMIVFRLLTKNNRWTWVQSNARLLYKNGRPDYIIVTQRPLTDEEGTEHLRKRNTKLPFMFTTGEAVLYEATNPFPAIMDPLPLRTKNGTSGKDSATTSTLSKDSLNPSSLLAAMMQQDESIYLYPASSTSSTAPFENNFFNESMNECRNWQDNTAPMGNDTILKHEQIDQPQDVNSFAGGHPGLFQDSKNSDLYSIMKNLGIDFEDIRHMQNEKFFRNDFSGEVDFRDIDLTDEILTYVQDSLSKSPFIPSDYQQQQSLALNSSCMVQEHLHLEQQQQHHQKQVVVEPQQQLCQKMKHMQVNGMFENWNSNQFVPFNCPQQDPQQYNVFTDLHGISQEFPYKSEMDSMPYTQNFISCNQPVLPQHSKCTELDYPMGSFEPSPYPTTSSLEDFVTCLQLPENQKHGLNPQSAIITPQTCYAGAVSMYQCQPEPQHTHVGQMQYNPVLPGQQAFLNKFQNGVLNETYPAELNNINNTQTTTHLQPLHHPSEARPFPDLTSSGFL
FXIa inh 1536: blocks human coagulation factor XIa protease activity. P03951. 220,000 compounds, 0.14% hits. purified FXIa, Boc-Glu-Ala-Arg-AMC fluorogenic substrate. inhibition, % at 5 µM;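 active = inhibition of at least 40%; inactive = inhibition below 40%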;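 note: fluorescence of freed AMC excited at 355 nm; 0% = enzyme without compound and 100% = no enzyme blank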
STAT3 act: activators of IL-6 induced STAT3 signaling; U3A cells, IL-6 STAT3-luciferase reporter, luminescence; 100% = signal with IL-6 EC80 alone; activation (% of control), % at 5.6 µM; 190,000 compounds, 0.91% hits; AID 871;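 active = activation above the screen-wide mean of compound activation plus 3 SD, cut at about 130% in these data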;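 note: 0% = background luminescence of wells with medium and substrate only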
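Test system: STAT3-luciferase reporter U3A cells; Detection: reporter luminescence signal; Times: 1 h compound pre-exposure, 6 h IL-6 stimulation, 37 °C; Benchmarks: IL-6-only high control; Also added: IL-6 stimulus at 33 ng/mL final.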
FXIIa inh 1536: factor XIIa (human) inhibition; purified FXIIa, Boc-QGR-AMC fluorogenic substrate, 2 h; inhibition, % at 5 µM; 220,000 compounds, 0.3% hits; AID 800; in the data active = inhibition above about 40%;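 note: 0% = enzyme with no compound and 100% = blank without enzyme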
* hit, by the source's call.

For O=C(O/N=C(\c1ccccc1)c1ccncc1)c1ccccc1Cl the results were Thrombin inh 2, KLK5 inh -9, AHR act 2, FXIa inh 1536 -3, STAT3 act 93 and FXIIa inh 1536 4.
`O=C(CSc1nncn1-c1cccnc1)Nc1cccc(C(F)(F)F)c1` gave AHR act 3.
`CN(C)S(=O)(=O)c1cccc(C(=O)OCC(=O)Nc2sccc2C#N)c1` gave Thrombin inh -12, KLK5 inh -22, AHR act 6, FXIa inh 1536 -8, STAT3 act 134* and FXIIa inh 1536 -5.
`Cn1c(SCC(=O)Nc2ccccc2)nnc1-c1ccc2nonc2c1` gave Thrombin inh 0, KLK5 inh 1, AHR act 1, FXIa inh 1536 -3 and FXIIa inh 1536 11.
COCCN(C(=O)CSc1cc(C)c2ccccc2n1)c1c(N)n(CC(C)C)c(=O)[nH]c1=O was read as AHR act 6.
COc1ccccc1/C=C/C(=O)Nc1cccnc1 was read as AHR act 58*.
`Cc1ccc2nc(C)cc(Nc3ccc4c(c3)OCCO4)c2c1` gave Thrombin inh 4, KLK5 inh 6, AHR act 69*, FXIa inh 1536 -3, STAT3 act 87 and FXIIa inh 1536 -1.
Screening O=C1CN(C(=O)COC(=O)c2oc3ccccc3c2COc2ccccc2)c2ccccc2N1 returned Thrombin inh 3, KLK5 inh -17, AHR act 3, FXIa inh 1536 20, STAT3 act 100 and FXIIa inh 1536 47*.
For CCC(CC)c1nnc(NC(=O)CCN2C(=O)c3ccccc3C2=O)s1 the results were Thrombin inh 27, KLK5 inh 53*, AHR act 24, FXIa inh 1536 4, STAT3 act 92 and FXIIa inh 1536 25.
Cc1nc2c(cc1C#N)C(=O)c1ccccc1-2 was read as Thrombin inh 1, KLK5 inh -6, AHR act 159*, FXIa inh 1536 5, STAT3 act 91 and FXIIa inh 1536 4.
Cc1ncoc1C(=O)N1CCc2c([nH]c3ccccc23)C1C(C)(C)C (stereo unspecified) was read as Thrombin inh 0, AHR act 12, FXIa inh 1536 1, STAT3 act 133 and FXIIa inh 1536 7.
Screening O=C(CNC(=O)[C@@H]1Cc2ccccc2CN1)Nc1ccc2c(c1)OCCO2 returned AHR act 2.
`Cn1c(/C=C/c2ccc(Cl)cc2)nc2ccccc2c1=O` gave AHR act 49*.
`CCN(CC)CCN(C)C1CCC(c2ccccc2)CC1` (stereo unspecified) gave Thrombin inh 2, KLK5 inh -8, AHR act 1, FXIa inh 1536 8, STAT3 act 97 and FXIIa inh 1536 18.
Screening CCC(C)NC(=O)CSc1nc2ccsc2c(=O)n1NC(=O)c1ccccc1 (stereo unspecified) returned Thrombin inh 28, KLK5 inh 33, AHR act 0, FXIa inh 1536 20, STAT3 act 101 and FXIIa inh 1536 41*.
Screening CCn1cc(C(=O)NCCCOC(C)C)c(=O)c2cc(S(=O)(=O)N3CCOCC3)ccc21 returned AHR act 0.
CCOc1ccc(NC(=O)CC2C(=O)N(c3ccccc3)C(=O)N2Cc2ccco2)cc1 (stereo unspecified) was read as Thrombin inh 0, KLK5 inh 1, AHR act 1, FXIa inh 1536 0, STAT3 act 97 and FXIIa inh 1536 11.
CN(C)c1ccc(N=Nc2ccccc2C(=O)OCC(=O)NCC2CCCCC2)cc1 was read as Thrombin inh 11, KLK5 inh 48*, AHR act -2, FXIa inh 1536 7, STAT3 act 113 and FXIIa inh 1536 21.
COc1ccccc1C(=O)Nc1ccccc1SC was read as Thrombin inh 0, KLK5 inh 0, AHR act 55*, FXIa inh 1536 4, STAT3 act 89 and FXIIa inh 1536 -4.
Cc1nn(-c2ccccc2)c2sc(C(=O)NNC(=O)COc3cccc4ccccc34)cc12 was read as Thrombin inh 4, KLK5 inh 5, AHR act 34, FXIa inh 1536 14, STAT3 act 112 and FXIIa inh 1536 7.
For COc1cccc(/C=N/n2c(N)c(S(=O)(=O)c3cccs3)c3nc4ccccc4nc32)c1OC the results were Thrombin inh 18, KLK5 inh 9, AHR act -15, FXIa inh 1536 4, STAT3 act 77 and FXIIa inh 1536 44*.
`CC(C)C1Cc2c(C#N)c(N)n(C)c(=S)c2CO1` (stereo unspecified) gave Thrombin inh 18, KLK5 inh 53*, AHR act 6, FXIa inh 1536 6, STAT3 act 102 and FXIIa inh 1536 17.
For Oc1ccccc1Nc1ncnc2c1oc1ccccc12 the results were Thrombin inh 0, KLK5 inh -3, AHR act 20, FXIa inh 1536 -2, STAT3 act 158* and FXIIa inh 1536 8.
For CCN(CC)C(=O)c1ccc(NS(=O)(=O)c2ccccc2)cc1 the results were Thrombin inh 3, KLK5 inh -23, AHR act 1, FXIa inh 1536 3, STAT3 act 102 and FXIIa inh 1536 9.
C=C(C)COc1ccc(-c2[nH]ncc2Oc2ccccc2OCC)c(O)c1 was read as Thrombin inh -1, KLK5 inh 13, AHR act 25, FXIa inh 1536 3, STAT3 act 103 and FXIIa inh 1536 16.
`CCOc1ccc(C(=O)Nc2ccc(C(F)(F)F)n(C)c2=O)cc1` gave Thrombin inh 0, KLK5 inh -2, AHR act -5, FXIa inh 1536 15, STAT3 act 77 and FXIIa inh 1536 13.
For Nc1c(C(=O)Nc2ccccc2)sc2nc(-c3ccco3)ccc12 the results were Thrombin inh 0, KLK5 inh 4, AHR act 19, FXIa inh 1536 5, STAT3 act 127 and FXIIa inh 1536 10.
COc1cc(NC(=O)CSc2nnnn2Cc2ccc3c(c2)OCO3)cc(OC)c1 was read as Thrombin inh -4, KLK5 inh -5, AHR act 71*, FXIa inh 1536 -7, STAT3 act 96 and FXIIa inh 1536 12.
`CCOC(=O)N1CCN(C(=O)c2ccc3c(=O)n(Cc4ccccc4)c(=S)[nH]c3c2)CC1` gave Thrombin inh -6, KLK5 inh 2, AHR act 4, FXIa inh 1536 -3, STAT3 act 104 and FXIIa inh 1536 1.
For C=CCOc1ccc2ccccc2c1CNc1ncn[nH]1 the results were Thrombin inh 1, KLK5 inh -16, AHR act 35, FXIa inh 1536 -5, STAT3 act 98 and FXIIa inh 1536 11.
For Cc1ccc(NC(=O)c2nnn(CC(=O)Nc3ccccc3)c2N)cc1C the results were Thrombin inh -6, KLK5 inh -25, AHR act 48*, FXIa inh 1536 -20, STAT3 act 113 and FXIIa inh 1536 0.
For CC1=C(C(=O)OCc2ccc(C)cc2)C(c2ccc(O)c([N+](=O)[O-])c2)NC(=O)N1 (stereo unspecified) the results were Thrombin inh -7, KLK5 inh -7, AHR act 3, FXIa inh 1536 2, STAT3 act 102 and FXIIa inh 1536 7.
